Data set [1] has as its target T1, Phosphatidylinositol 4,5-bisphosphate 3-kinase catalytic subunit beta isoform (Homo sapiens, UniProt P42338). In words: Inhibition of human PI3K p110beta-mediated AKT phosphorylation at Ser473 in MDA-MB-468 cells after 2 hrs by fluorescence microplate cytometric analysis. The class given is cell-based. Put shortly: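 MDA-MB-468 cells kept in DMEM with 10% heat-inactivated FCS and L-glutamine. Seeded at 1500 cells/well, incubated overnight at 37 °C, 5% CO2. Exposed to compound for 2 h. Ser473 phospho-Akt detected with a specific antibody by laser scanning fluorescence microplate cytometry.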

Data set [2] in a line: Clearance in fasted Beagle dog at 1 umol/kg, iv and 2 umol/kg, po. The format is ADME, organism-based, Canis lupus familiaris. As to conditions: in vivo; call rule not given here. Put shortly:
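Fasted male Beagle dogs, iv and po (N = 2 per route). Parameters derived by noncompartmental analysis of plasma concentrations.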

Data set [3] in a line: Fraction unbound in dog plasma after 18 hrs by equilibrium dialysis method. The class given is ADME, cell-free, Canis lupus familiaris. Put shortly:
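Unbound plasma fraction determined by equilibrium dialysis, 18 h at 37 °C.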

Data set [4] is described as follows: Lipophilicity, log D of the compound at pH 7.4 by HPLC analysis. The format is physicochemical. As to conditions: buffer. The procedure, abridged:
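LogD measured at pH 7.4 by HPLC.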

Data set [5] in a line: Antiplatelet activity in human whole blood assessed as inhibition of ADP-induced platelet aggregation by impedance aggregometry. The class given is functional, tissue-based. The procedure, abridged: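 Citrated whole blood drawn by venipuncture from healthy human donors or beagle dogs, sodium citrate at 11 mM final in blood. ADP-induced aggregation read by Multiplate impedance aggregometry. N > 3.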

The target in data set [6] is Voltage-gated potassium channel, IKs; KCNQ1(Kv7.1)/KCNE1(MinK) (Homo sapiens, UniProt P51787+P15382). In words: Inhibition of human IKs expressed in CHO cells at 31.6 uM by patch clamp assay. The class given is cell-based.
For data set [7], the target named is T2, A-type voltage-gated potassium channel KCND3 (Homo sapiens, UniProt Q9UK17).
T2 sequence (Q9UK17 whole entry): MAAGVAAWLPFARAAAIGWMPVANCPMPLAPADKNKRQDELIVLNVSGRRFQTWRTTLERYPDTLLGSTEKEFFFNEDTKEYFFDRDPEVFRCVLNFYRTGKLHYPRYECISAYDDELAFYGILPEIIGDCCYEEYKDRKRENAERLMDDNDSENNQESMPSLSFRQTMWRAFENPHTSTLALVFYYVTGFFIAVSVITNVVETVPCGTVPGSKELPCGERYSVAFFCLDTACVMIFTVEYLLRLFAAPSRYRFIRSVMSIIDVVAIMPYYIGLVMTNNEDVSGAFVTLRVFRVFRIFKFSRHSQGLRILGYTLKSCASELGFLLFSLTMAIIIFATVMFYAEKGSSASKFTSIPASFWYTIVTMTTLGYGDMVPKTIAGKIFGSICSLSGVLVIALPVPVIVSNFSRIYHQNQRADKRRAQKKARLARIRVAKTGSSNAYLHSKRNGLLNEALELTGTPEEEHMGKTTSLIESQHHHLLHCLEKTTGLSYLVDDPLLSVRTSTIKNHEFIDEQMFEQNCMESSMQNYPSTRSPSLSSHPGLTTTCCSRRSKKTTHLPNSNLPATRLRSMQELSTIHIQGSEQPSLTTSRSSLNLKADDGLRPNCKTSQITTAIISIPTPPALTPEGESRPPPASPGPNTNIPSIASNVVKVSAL
Nature of the data set: Inhibition of human KV4.3 expressed in CHO cells at 31.6 uM by patch clamp assay. The format is cell-based. (The patch-clamp technique gives a direct electrical read-out from membranes.)

Data set [8] deals with T1, Phosphatidylinositol 4,5-bisphosphate 3-kinase catalytic subunit beta isoform. In words: Inhibition of human recombinant His6-tagged PI3K p110beta expressed in baculovirus infected cells using DiC8-PI(4,5)P2 as substrate after 20 mins by AlphaScreen assay. In general terms: In Alpha technology, singlet oxygen from a donor bead excites a nearby acceptor bead.
In a further data set the target is Cytochrome P450 2C9 (Homo sapiens, UniProt P11712). In words: Inhibition of CYP2C9. The format is ADME.
The species named for another data set is Homo sapiens. In words: Selectivity ratio of IC50 for human PI3K p110alpha to IC50 for human PI3K p110beta.
Data set [9] deals with Voltage-gated inwardly rectifying potassium channel KCNH2 (Homo sapiens, UniProt Q12809). Nature of the data set: Inhibition of human ERG expressed in CHO cells at 31.6 uM by patch clamp assay. The format is cell-based.
Sequence of Voltage-gated inwardly rectifying potassium channel KCNH2 (Q12809 whole entry): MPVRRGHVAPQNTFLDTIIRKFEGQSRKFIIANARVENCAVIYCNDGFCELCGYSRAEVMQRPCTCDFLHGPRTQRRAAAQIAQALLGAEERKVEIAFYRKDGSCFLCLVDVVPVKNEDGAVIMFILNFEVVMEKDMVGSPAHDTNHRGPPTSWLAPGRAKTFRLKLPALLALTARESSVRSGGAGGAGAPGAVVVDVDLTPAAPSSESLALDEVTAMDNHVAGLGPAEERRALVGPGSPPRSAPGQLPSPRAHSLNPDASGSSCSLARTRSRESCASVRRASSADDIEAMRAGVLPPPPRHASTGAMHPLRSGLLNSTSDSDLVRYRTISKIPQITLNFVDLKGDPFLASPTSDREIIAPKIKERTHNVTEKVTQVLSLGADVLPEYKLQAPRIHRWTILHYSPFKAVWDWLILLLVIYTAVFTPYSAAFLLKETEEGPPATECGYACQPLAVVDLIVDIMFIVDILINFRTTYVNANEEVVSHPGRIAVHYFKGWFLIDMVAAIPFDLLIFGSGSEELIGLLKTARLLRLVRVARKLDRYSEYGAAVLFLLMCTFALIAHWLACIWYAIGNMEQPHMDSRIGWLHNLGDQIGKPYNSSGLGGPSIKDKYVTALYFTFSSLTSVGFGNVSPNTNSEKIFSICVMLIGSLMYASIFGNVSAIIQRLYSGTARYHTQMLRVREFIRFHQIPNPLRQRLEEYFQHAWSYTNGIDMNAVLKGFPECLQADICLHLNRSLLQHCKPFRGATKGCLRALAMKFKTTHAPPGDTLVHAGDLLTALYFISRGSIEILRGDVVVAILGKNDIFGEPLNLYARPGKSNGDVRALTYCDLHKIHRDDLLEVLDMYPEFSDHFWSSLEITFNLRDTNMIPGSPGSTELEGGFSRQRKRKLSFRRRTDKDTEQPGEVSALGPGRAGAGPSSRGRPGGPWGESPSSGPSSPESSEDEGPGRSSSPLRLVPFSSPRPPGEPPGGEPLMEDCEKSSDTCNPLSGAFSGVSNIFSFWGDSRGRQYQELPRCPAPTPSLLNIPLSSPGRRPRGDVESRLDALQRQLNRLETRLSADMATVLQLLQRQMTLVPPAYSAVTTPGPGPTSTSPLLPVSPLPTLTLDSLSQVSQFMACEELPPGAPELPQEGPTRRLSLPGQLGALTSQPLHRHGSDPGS

T1 sequence (P42338 whole entry, canonical isoform): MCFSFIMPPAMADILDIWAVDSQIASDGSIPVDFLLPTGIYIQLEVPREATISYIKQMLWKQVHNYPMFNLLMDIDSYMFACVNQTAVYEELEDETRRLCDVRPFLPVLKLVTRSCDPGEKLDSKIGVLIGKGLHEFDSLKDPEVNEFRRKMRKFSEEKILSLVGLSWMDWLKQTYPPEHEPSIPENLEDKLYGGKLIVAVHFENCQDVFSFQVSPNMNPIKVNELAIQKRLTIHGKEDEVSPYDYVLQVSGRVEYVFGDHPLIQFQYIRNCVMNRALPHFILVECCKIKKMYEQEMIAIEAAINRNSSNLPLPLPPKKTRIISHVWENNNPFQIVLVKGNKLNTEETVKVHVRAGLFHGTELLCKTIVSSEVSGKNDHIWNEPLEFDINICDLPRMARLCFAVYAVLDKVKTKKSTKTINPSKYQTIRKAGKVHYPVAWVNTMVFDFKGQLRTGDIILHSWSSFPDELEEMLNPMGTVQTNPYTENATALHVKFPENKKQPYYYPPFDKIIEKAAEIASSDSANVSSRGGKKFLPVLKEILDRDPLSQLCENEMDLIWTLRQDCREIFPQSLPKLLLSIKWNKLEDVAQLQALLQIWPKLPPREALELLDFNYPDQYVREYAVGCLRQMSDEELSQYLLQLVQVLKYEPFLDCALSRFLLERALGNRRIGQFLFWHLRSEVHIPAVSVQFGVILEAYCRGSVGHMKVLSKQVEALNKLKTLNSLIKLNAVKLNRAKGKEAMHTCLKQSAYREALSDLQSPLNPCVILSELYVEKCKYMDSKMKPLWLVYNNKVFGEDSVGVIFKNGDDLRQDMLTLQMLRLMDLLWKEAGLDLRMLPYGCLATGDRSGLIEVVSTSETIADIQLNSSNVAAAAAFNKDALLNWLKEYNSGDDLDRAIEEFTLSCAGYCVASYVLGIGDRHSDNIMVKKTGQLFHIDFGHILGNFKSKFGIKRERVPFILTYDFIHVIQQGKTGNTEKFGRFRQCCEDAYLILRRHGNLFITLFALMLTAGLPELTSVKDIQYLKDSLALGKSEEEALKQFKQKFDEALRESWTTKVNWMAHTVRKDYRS
Sequence of Voltage-gated potassium channel, IKs; KCNQ1(Kv7.1)/KCNE1(MinK) (P51787 whole entry): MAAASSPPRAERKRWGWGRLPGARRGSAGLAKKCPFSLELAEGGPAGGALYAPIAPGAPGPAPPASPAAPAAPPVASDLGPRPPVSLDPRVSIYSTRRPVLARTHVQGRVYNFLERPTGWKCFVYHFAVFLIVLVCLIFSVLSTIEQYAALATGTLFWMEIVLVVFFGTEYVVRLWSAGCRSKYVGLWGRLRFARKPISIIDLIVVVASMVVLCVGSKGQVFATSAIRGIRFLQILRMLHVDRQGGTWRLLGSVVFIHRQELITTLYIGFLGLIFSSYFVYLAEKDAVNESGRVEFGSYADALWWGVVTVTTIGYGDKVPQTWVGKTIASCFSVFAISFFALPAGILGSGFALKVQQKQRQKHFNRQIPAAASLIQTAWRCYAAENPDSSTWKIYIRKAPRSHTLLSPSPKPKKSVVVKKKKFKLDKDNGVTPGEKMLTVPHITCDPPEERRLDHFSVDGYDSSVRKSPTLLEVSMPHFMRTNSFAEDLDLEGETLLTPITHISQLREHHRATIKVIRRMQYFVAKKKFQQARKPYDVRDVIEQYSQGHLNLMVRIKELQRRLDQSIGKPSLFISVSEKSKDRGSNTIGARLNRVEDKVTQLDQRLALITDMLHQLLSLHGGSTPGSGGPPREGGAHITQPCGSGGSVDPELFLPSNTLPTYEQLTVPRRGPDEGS
Sequence of Cytochrome P450 2C9 (P11712 whole entry): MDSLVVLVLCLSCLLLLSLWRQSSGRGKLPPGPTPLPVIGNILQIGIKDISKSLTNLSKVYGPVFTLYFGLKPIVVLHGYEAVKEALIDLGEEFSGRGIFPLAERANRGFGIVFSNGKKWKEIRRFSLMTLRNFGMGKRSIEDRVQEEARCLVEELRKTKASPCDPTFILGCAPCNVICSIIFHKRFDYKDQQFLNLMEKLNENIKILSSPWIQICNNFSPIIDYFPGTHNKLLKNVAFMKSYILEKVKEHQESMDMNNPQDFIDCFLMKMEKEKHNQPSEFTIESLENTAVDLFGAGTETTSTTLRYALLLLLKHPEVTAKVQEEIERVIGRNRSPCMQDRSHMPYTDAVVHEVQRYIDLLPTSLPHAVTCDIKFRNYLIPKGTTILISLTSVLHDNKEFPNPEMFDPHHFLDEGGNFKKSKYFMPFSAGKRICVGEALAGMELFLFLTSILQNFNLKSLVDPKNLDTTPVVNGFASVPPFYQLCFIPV

The IC50 is the concentration at which inhibition is half-maximal. The term fraction unbound denotes the share of the substance not bound to proteins or other matrix. Low values mean extensive binding, high ones weak binding. For orientation: logD means the decadic logarithm of the distribution of all forms, ionised or not, between an organic phase and buffer at a given pH. Read a high logD as a more lipophilic compound. `C[C@H]1CN(c2cc(N(CCO)Cc3cccc4ccccc34)[nH]c(=O)n2)CCO1`: the IC50 in [1] came to 0.195 µM; in data set [5], 2.1 µM; in [8] it was 0.038 µM; against Cytochrome P450 2C9, 4 µM. In data set [2], this compound had a clearance of 18 mL/min/kg. The compound also returned a fraction unbound at 18 h in data set [3] of 0.3. The compound also had a logD in data set [4] of 1.9. In addition, the “inhibition (INH)” value in data set [6], in data set [7] and in [9] was “Not Active” each time. Further, the Ratio IC50 in the data set listed under Homo sapiens was above 700.

For the origin of these results see ChEMBL document CHEMBL2163325, “Discovery of phosphoinositide 3-kinases (PI3K) p110β isoform inhibitor 4-[2-hydroxyethyl(1-naphthylmethyl)amino]-6-[(2S)-2-methylmorpholin-4-yl]-1H-pyrimidin-2-one, an effective antithrombotic agent without associated bleeding and insulin resistance” (Bioorg Med Chem Lett, 2012).
